Experimental data taken from ChEMBL document CHEMBL3758165, “In vitro interactions between anidulafungin and nonsteroidal anti-inflammatory drugs on biofilms of Candida spp” (2016).

Experiments:
Type in all cases: functional
Candida albicans [1] = experiment: Antibiofilm activity against Candida albicans ATCC 24433 by two dimensional checkerboard dilution method in presence of diclofenac
Summary of the method: (§1)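 Preformed 48 h disk biofilms (RPMI 1640, MOPS pH 7, 37 °C), PBS-washed, exposed 24 h at 37 °C on rocker to two-dimensional checkerboard of anidulafungin plus NSAID in RPMI; NSAID final 0.1 µM to 100 mM. XTT reduction at 490 nm; SMIC = combination giving 50% metabolic reduction versus drug-free control; FIC index calculated; triplicate on different days.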

Candida albicans [2] = experiment: Antibiofilm activity against Candida albicans ATCC 24433 by two dimensional checkerboard dilution method in presence of ibuprofen; summary of the method: as §1
[3] = system: Meyerozyma guilliermondii; experiment: Antibiofilm activity against Candida guilliermondii ATCC 6260 by two dimensional checkerboard dilution method in presence of ibuprofen; summary of the method: as §1
[4] = system: Meyerozyma guilliermondii; experiment: Antibiofilm activity against Candida guilliermondii a83 assessed as fractional inhibitory concentration by two dimensional checkerboard dilution method in presence of aspirin
Summary of the method: (§2)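 Biofilms were grown on PVC disks from 2 ml of a 1·10^6 cfu/ml cell suspension. Adhesion ran 1.5 h at 37 °C with shaking at 100 rpm. Disks were PBS-washed, then matured 48 h at 37 °C in RPMI 1640 (MOPS, pH 7). Biofilms were washed again and given 24 h at 37 °C of anidulafungin/NSAID checkerboard combinations (NSAID final 0.1 µM–100 mM). Read-out was XTT-menadione (2 h, 37 °C, 490 nm). SMIC was defined as 50% reduction versus drug-free control, from which FICI was calculated. Triplicates were run on different days.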

Candida albicans [5] = experiment: Antibiofilm activity against Candida albicans 17a18 by two dimensional checkerboard dilution method in presence of aspirin; summary of the method: as §1
Nakaseomyces glabratus [6] = experiment: Antibiofilm activity against Candida glabrata ATCC 15126 by two dimensional checkerboard dilution method
Summary of the method: (§3)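 Biofilms grown on sterilized PVC disks: 1·10^6 cfu/ml Candida cells adhered for 1.5 h at 37 °C with shaking, washed with PBS, then matured 48 h at 37 °C in RPMI 1640 (MOPS, pH 7). Preformed biofilms were washed and exposed to drug, alone or in two-dimensional checkerboard combination, in RPMI 1640 for 24 h at 37 °C on a rocker.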

[7] = system: Meyerozyma guilliermondii; experiment: Antibiofilm activity against Candida guilliermondii ATCC 6260 after 48 hrs by XTT reduction assay relative to control; design: scale not given: the % may be the effect or the level left
Summary of the method: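 Biofilms grown on autoclaved PVC disks: 1·10^6 cfu ml-1 cells, adhesion 1.5 h at 37 °C shaking 100 rpm, PBS wash, then 48 h at 37 °C in RPMI 1640 (MOPS, pH 7). Metabolic activity read by XTT–menadione reduction, 2 h at 37 °C, supernatant formazan at 490 nm, relative to drug-free control; triplicate on different days.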

Candida albicans [8] = experiment: Antibiofilm activity against Candida albicans ATCC 24433 assessed as fractional inhibitory concentration by two dimensional checkerboard dilution method in presence of ibuprofen; summary of the method: as §1
[9] = system: Meyerozyma guilliermondii; experiment: Antibiofilm activity against Candida guilliermondii a83 by two dimensional checkerboard dilution method in presence of ibuprofen; summary of the method: as §2
Candida albicans [10] = experiment: Antibiofilm activity against Candida albicans ATCC 90028 by two dimensional checkerboard dilution method in presence of diclofenac; summary of the method: as §1
[11] = system: Meyerozyma guilliermondii; experiment: Antibiofilm activity against Candida guilliermondii a410 by two dimensional checkerboard dilution method in presence of aspirin; summary of the method: as §2
Candida albicans [12] = experiment: Antibiofilm activity against Candida albicans ATCC 10231 by two dimensional checkerboard dilution method in presence of diclofenac; summary of the method: as §1
Candida albicans [13] = experiment: Antibiofilm activity against Candida albicans ATCC 90028 by two dimensional checkerboard dilution method; summary of the method: as §3
[14] = system: Meyerozyma guilliermondii; experiment: Antibiofilm activity against Candida guilliermondii ATCC 6260 assessed as fractional inhibitory concentration by two dimensional checkerboard dilution method in presence of diclofenac; summary of the method: as §1
[15] = system: Meyerozyma guilliermondii; experiment: Antibiofilm activity against Candida guilliermondii a410 by two dimensional checkerboard dilution method in presence of ibuprofen; summary of the method: as §2
Candida albicans [16] = experiment: Antibiofilm activity against Candida albicans 17a18 by two dimensional checkerboard dilution method in presence of diclofenac; summary of the method: as §1
[17] = system: Meyerozyma guilliermondii; experiment: Antibiofilm activity against Candida guilliermondii ATCC 6260 assessed as fractional inhibitory concentration by two dimensional checkerboard dilution method in presence of aspirin; summary of the method: as §1
[18] = system: Meyerozyma guilliermondii; experiment: Antibiofilm activity against Candida guilliermondii a410 assessed as fractional inhibitory concentration by two dimensional checkerboard dilution method in presence of ibuprofen; summary of the method: as §2
Candida albicans [19] = experiment: Antibiofilm activity against Candida albicans ATCC 10231 by two dimensional checkerboard dilution method in presence of anidulafungin; summary of the method: as §3
[20] = system: Meyerozyma guilliermondii; experiment: Potentiation of anidulafungin-induced antibiofilm activity against Candida guilliermondii a410 assessed as anidulafungin-fractional inhibitory concentration index by two dimensional checkerboard dilution method
Summary of the method: (§4)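 Biofilms grown on PVC disks: 1·10^6 cfu/ml in RPMI 1640 (MOPS, pH 7), 1.5 h adhesion at 37 °C with shaking, PBS wash, 48 h maturation at 37 °C. Preformed biofilms exposed 24 h at 37 °C to anidulafungin/NSAID checkerboard combinations in RPMI. XTT-menadione reduction read at 490 nm. SMIC = 50% metabolic reduction versus drug-free control. Triplicate runs on different days; FIC index calculated.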

Candida albicans [21] = experiment: Antibiofilm activity against Candida albicans ATCC 10231 at 0.1 uM to 100 mM after 48 hrs by XTT reduction assay relative to control; design: scale not given: the % may be the effect or the level left; summary of the method: as §3
Nakaseomyces glabratus [22] = experiment: Antibiofilm activity against Candida glabrata ATCC 15126 assessed as fractional inhibitory concentration by two dimensional checkerboard dilution method in presence of anidulafungin; summary of the method: as §4
Candida albicans [23] = experiment: Antibiofilm activity against Candida albicans ATCC 24433 by two dimensional checkerboard dilution method in presence of anidulafungin; summary of the method: as §3
Candida albicans [24] = experiment: Antibiofilm activity against Candida albicans ATCC 24433 assessed as fractional inhibitory concentration by two dimensional checkerboard dilution method in presence of anidulafungin; summary of the method: as §4
Candida albicans [25] = experiment: Potentiation of anidulafungin-induced antibiofilm activity against Candida albicans ATCC 24433 at 0.1 uM to 100 mM after 48 hrs by XTT reduction assay relative to control; design: scale not given: the % may be the effect or the level left; summary of the method: as §3
[26] = system: Meyerozyma guilliermondii; experiment: Antibiofilm activity against Candida guilliermondii ATCC 6260 at 1 mM after 24 hrs by XTT reduction assay relative to control; design: scale not given: the % may be the effect or the level left; summary of the method: as §3
Candida albicans [27] = experiment: Antibiofilm activity against Candida albicans ATCC 90028 at 1 mM after 24 hrs by XTT reduction assay relative to control; design: scale not given: the % may be the effect or the level left; summary of the method: as §3
Candida albicans [28] = experiment: Potentiation of anidulafungin-induced antibiofilm activity against Candida albicans ATCC 24433 assessed as anidulafungin-fractional inhibitory concentration index by two dimensional checkerboard dilution method; summary of the method: as §4
[29] = system: Meyerozyma guilliermondii; experiment: Antibiofilm activity against Candida guilliermondii a83 by two dimensional checkerboard dilution method in presence of anidulafungin; summary of the method: as §3
Candida albicans [30] = experiment: Antibiofilm activity against Candida albicans ATCC 24433 at 0.1 uM to 100 mM after 48 hrs by XTT reduction assay relative to control; design: scale not given: the % may be the effect or the level left; summary of the method: as §3
[31] = system: Meyerozyma guilliermondii; experiment: Antibiofilm activity against Candida guilliermondii a410 at 0.2 mM after 24 hrs by XTT reduction assay relative to control; design: scale not given: the % may be the effect or the level left; summary of the method: as §3
Candida albicans [32] = experiment: Antibiofilm activity against Candida albicans ATCC 10231 at 1 mM after 24 hrs by XTT reduction assay relative to control; design: scale not given: the % may be the effect or the level left; summary of the method: as §3

MIC (Nakaseomyces glabratus [6])	MIC (Candida albicans [13])	MIC (Candida albicans [19])	MIC (Candida albicans [23])	MIC [29]	SMILES	fractional inhibitory concentration index (FICI) [20]	Activity (Candida albicans [21])	Ratio (Nakaseomyces glabratus [22])	Ratio (Candida albicans [24])	Activity (Candida albicans [25])	Activity (Candida albicans [27])	fractional inhibitory concentration index (FICI) (Candida albicans [28])	Activity (Candida albicans [30])	other results
200 µM	1000 µM	10 µM	100 µM	10 µM	CC(=O)Oc1ccccc1C(=O)O [ASPIRIN]	0.15	49.21%	0.05	0.1	56.14%	44.72%	0.15		Activity [26]: 54.12%
100000 µM	100000 µM	5000 µM	5000 µM	20000 µM	O=C([O-])Cc1ccccc1Nc1c(Cl)cccc1Cl.[Na+] [DICLOFENAC SODIUM]	0.45	53.57%	0.2	0.05	65.24%		0.1	50.25%	
200 µM	1000 µM	50 µM	1000 µM	40 µM	CC(C)Cc1ccc(C(C)C(=O)O)cc1 (configuration not stated) [IBUPROFEN]	0.3		0.2	0.1	60.14%	25.62%	0.3	22.45%	Activity [31]: 53.24%; Activity (Candida albicans [32]): 16.26%

SMILES	MIC (Nakaseomyces glabratus [6])	MIC (Candida albicans [13])	MIC (Candida albicans [19])	MIC (Candida albicans [23])	MIC [29]	fractional inhibitory concentration index (FICI) [20]	Activity (Candida albicans [21])	Ratio (Nakaseomyces glabratus [22])	Ratio (Candida albicans [24])	Activity (Candida albicans [25])	Activity (Candida albicans [27])	fractional inhibitory concentration index (FICI) (Candida albicans [28])	Activity (Candida albicans [30])	other results
CCCCCOc1ccc(-c2ccc(-c3ccc(C(=O)N[C@@H]4C[C@@H](O)[C@@H](O)NC(=O)[C@@H]5[C@@H](O)[C@@H](C)CN5C(=O)[C@H]([C@@H](C)O)NC(=O)[C@H]([C@H](O)[C@@H](O)c5ccc(O)cc5)NC(=O)[C@@H]5C[C@@H](O)CN5C(=O)[C@H]([C@H](C)O)NC4=O)cc3)cc2)cc1	2 µg/mL	2 µg/mL												MIC (Candida albicans [1]): 0.1 µg/mL; MIC (Candida albicans [2]): 0.4 µg/mL; MIC [3]: 0.4 µg/mL; Ratio [4]: 0.05; MIC (Candida albicans [5]): 0.1 µg/mL; Activity [7]: 51.21%; Ratio (Candida albicans [8]): 0.2; MIC [9]: 0.1 µg/mL; MIC (Candida albicans [10]): 0.1 µg/mL; MIC [11]: 0.1 µg/mL; MIC (Candida albicans [12]): 0.1 µg/mL; Ratio [14]: 0.05; MIC [15]: 0.4 µg/mL; MIC (Candida albicans [16]): 0.1 µg/mL; Ratio [17]: 0.05; Ratio [18]: 0.2
